Variants at the floor of the assay were thinned out.
B1: tRNA (parent)
chain: GUUCCGUUGGCGUAAUGGUAACGCGUCUCCCUCCUAAGGAGAAGACUGCGGGUUCGAGUCCCGUACGGAACG

Variants of: B1
Assay: yeast fitness relative to wild type (ratio to wild type); higher = fitter; tRNA-Arg(CCU), competitive growth, 37 C, YPD
In short: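 Amplicons of the tRNA-Arg(CCU) gene were sequenced, 100-nucleotide paired-end, from the start population and from each end population of a pooled yeast competition. The competition, in six parallel replicates, lasted 24 hours in YPD at 37°C. Fitness relative to wild type was calculated from changes in genotype frequencies. Genotypes had to have ≥ 100 starting reads, and estimates < 0.5 were set to 0.5.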

Q: For GUUCCGUUGGCGUAAUGGUAACGCGUCUCCCUCCUAAGGAGAAGGCUGCGGGUUCGAGCCCCGUACGGAACG [A45G U59C], which yeast fitness is on record?
A: The yeast fitness was 1.03.

Q: With GUUCCGUUGGCGUAAUGGUAACGCGUCUCCCUCCUAAGGAGAAGCCUGCGGGUUCGAGUCCCGUACUGAACG [A45C G67U] as the variant, how does the yeast fitness read?
A: Its yeast fitness is 0.874.

Q: Which yeast fitness does the source give for GUUCCGUUGGCGUAAUGGUAACGCGUCUCCCUCCUAAGGAGAAGCCUGCGGGUUCGAGUCCCGUACCGAACG [A45C G67C] here?
A: Its yeast fitness is 0.639.

Q: Which yeast fitness does the source give for GUUCCGUUGGCGUAAUGGUAACGCGUCUCCCUCCUAAGGAGAAGUCUGCGGGUUCGAGUCCCGUCCGGAACG [A45U A65C] here?
A: Its yeast fitness is 0.801.

Q: With GUUCCGUUGGCGUAAUGGUAACGCGUCUCCCUCCUAAGGAGAAUACUGCGGGUUCGAAUCCCGUACGGAACG [G44U G58A] as the variant, how does the yeast fitness read?
A: Its yeast fitness is 0.946.

Q: With GUUCCGUUGGCGUAAUGGUAACGCGUCUCCCUCCUAAGGAGAAGCCUGCCGGUUCGAGUCCCGUACGGAACG [A45C G50C] as the variant, how does the yeast fitness read?
A: Its yeast fitness is 0.604.

Q: With GUUCCGUUGGCGUAAUGGUAACGCGUCUCCCUCCUAAGGAGAAGCCUGCGGGUUUGAGUCCCGUACGGAACG [A45C C55U] as the variant, how does the yeast fitness read?
A: Its yeast fitness is 0.692.

Q: For GUUCCGUUGGCGUAAUGGUAACGCGUCUCCCUCCUAAGGAGAAGCCUGCGGGUUCGAGUCCCGUGUGGAACG [A45C A65G C66U], which yeast fitness is on record?
A: The yeast fitness was 0.679.

Q: For GUUCCGUUGGCGUAAUGGUAACGCGUCUCCCUCCUAAGGAGAAGUCUGCGGAUUCGAGUCCCGUACGGAUCG [A45U G52A A70U], which yeast fitness is on record?
A: Its yeast fitness is 0.574.

Q: With GUUCCGUUGGCGUAAUGGUAACGCGUCUCCCUCCUAAGGAGAAGCCUGCGGGUUCGAGUCCCGUACGGAUCG [A45C A70U] as the variant, how does the yeast fitness read?
A: The yeast fitness was 0.862.

Q: With GUUCCGUUGGCGUAAUGGUAACGCGUCUCCCUCCUAAGGAGAACACUGCGGGUCCGAGUACCGUACGGAACG [G44C U54C C60A] as the variant, how does the yeast fitness read?
A: Its yeast fitness is no more than 0.5.

Q: For GUUCCGUUGGCGUAAUGGUAACGCGUCUCCCUCCUAAGGAGAAGCCUGCGGGUACGAGUCCCGUAUGGAACG [A45C U54A C66U], which yeast fitness is on record?
A: The yeast fitness was no more than 0.5.

Q: With GUUCCGUUGGCGUAAUGGUAACGCGUCUCCCUCCUAAGGAGAAGCCUGCGGGUUCGAGUCCCGUCCGGAACG [A45C A65C] as the variant, how does the yeast fitness read?
A: Its yeast fitness is 0.683.

Q: With GUUCCGUUGGCGUAAUGGUAACGCGUCUCCCUCCUAAGGAGAAGUCUGCGGGUUCGUGUCCCGUACGGAACG [A45U A57U] as the variant, how does the yeast fitness read?
A: Its yeast fitness is 0.744.

Q: Which yeast fitness does the source give for GUUCCGUUGGCGUAAUGGUAACGCGUCUCCCUCCUAAGGAGAAGCCUGCGGGUUUGAGUCCCGUACGGCACG [A45C C55U A69C] here?
A: The yeast fitness was no more than 0.5.

Q: With GUUCCGUUGGCGUAAUGGUAACGCGUCUCCCUCCUAAGGAGAAGGCCCCGGGUUCGAGACCCGUACGGAACG [A45G U47C G48C U59A] as the variant, how does the yeast fitness read?
A: Its yeast fitness is 0.576.

Q: With GUUCCGUUGGCGUAAUGGUAACGCGUCUCCCUCCUAAGGAGAAGGCGGCGGGUUCGAGUCCCGUACGGAACG [A45G U47G] as the variant, how does the yeast fitness read?
A: The yeast fitness was 0.756.

Q: For GUUCCGUUGGCGUAAUGGUAACGCGUCUCCCUCCUAAGGAGAAGGCUGCGGGUUUGAGUCCCGUACAGGACG [A45G C55U G67A A69G], which yeast fitness is on record?
A: Its yeast fitness is no more than 0.5.

Q: With GUUCCGUUGGCGUAAUGGUAACGCGUCUCCCUCCUAAGGAGAAGGCUGCGAGUUCGAGCCCCGUACGGAACG [A45G G51A U59C] as the variant, how does the yeast fitness read?
A: Its yeast fitness is no more than 0.5.

Q: Which yeast fitness does the source give for GUUCCGUUGGCGUAAUGGUAACGCGUCUCCCUCCUAAGGAGAACACUGCGGGUUCGAAUCCCGUACGGAACG [G44C G58A] here?
A: Its yeast fitness is 1.02.

Q: With GUUCCGUUGGCGUAAUGGUAACGCGUCUCCCUCCUAAGGAGAACACUGCGGGUUCGACUCCCGUACGGAACG [G44C G58C] as the variant, how does the yeast fitness read?
A: Its yeast fitness is 0.919.

Q: For GUUCCGUUGGCGUAAUGGUAACGCGUCUCCCUCCUAAGGAGAAGGCUGCGGGUUCGUGUCCCGUACGGAACG [A45G A57U], which yeast fitness is on record?
A: Its yeast fitness is 0.751.

Q: For GUUCCGUUGGCGUAAUGGUAACGCGUCUCCCUCCUAAGGAGAAGCCUGCGGGUUCGAGUGCCGUACGGAACG [A45C C60G], which yeast fitness is on record?
A: Its yeast fitness is 0.603.

Q: Which yeast fitness does the source give for GUUCCGUUGGCGUAAUGGUAACGCGUCUCCCUCCUAAGGAGAAGUAUGCGUGUUCGAGUCCCGUACGGAACG [A45U C46A G51U] here?
A: Its yeast fitness is no more than 0.5.

Q: For GUUCCGUUGGCGUAAUGGUAACGCGUCUCCCUCCUAAGGAGAAGGCUGCAGGUUCGAGUCCCGUACGGAACG [A45G G50A], which yeast fitness is on record?
A: Its yeast fitness is 0.857.

Q: For GUUCCGUUGGCGUAAUGGUAACGCGUCUCCCUCCUAAGGAGAAGGCUGCGGGUUCGAGUCUCGUACGGAACG [A45G C61U], which yeast fitness is on record?
A: The yeast fitness was 1.03.

Q: With GUUCCGUUGGCGUAAUGGUAACGCGUCUCCCUCCUAAGGAGAAGUCUGCAGGUUCGAGUCCCGCACGGAACG [A45U G50A U64C] as the variant, how does the yeast fitness read?
A: Its yeast fitness is 0.72.

Q: For GUUCCGUUGGCGUAAUGGUAACGCGUCUCCCUCCUAAGGAGAAGCCUACGGGUUCGAGUCCCGUACGGAUCG [A45C G48A A70U], which yeast fitness is on record?
A: The yeast fitness was 0.654.

Q: Which yeast fitness does the source give for GUUCCGUUGGCGUAAUGGUAACGCGUCUCCCUCCUAAGGAGAAGGCCGCGGGUUCGAGUCCAGUUAGGAACG [A45G U47C C62A A65U C66A] here?
A: The yeast fitness was no more than 0.5.

Q: For GUUCCGUUGGCGUAAUGGUAACGCGUCUCCCUCCUAAGGAGAAGUCUGCGGGUUCGGGCCCCGUACGGAACG [A45U A57G U59C], which yeast fitness is on record?
A: Its yeast fitness is 0.597.

Q: With GUUCCGUUGGCGUAAUGGUAACGCGUCUCCCUCCUAAGGAGAAGUCUGGGGGUUCGAGUCCCGUACGGAACG [A45U C49G] as the variant, how does the yeast fitness read?
A: Its yeast fitness is 0.872.

Q: For GUUCCGUUGGCGUAAUGGUAACGCGUCUCCCUCCUAAGGAGAAGUCUGCGGGUUCGAGUCCCGUACGGUACG [A45U A69U], which yeast fitness is on record?
A: Its yeast fitness is 1.05.

Q: With GUUCCGUUGGCGUAAUGGUAACGCGUCUCCCUCCUAAGGAGAAGUCUGCGGGUUCGAGUCCCGUACGGCACG [A45U A69C] as the variant, how does the yeast fitness read?
A: The yeast fitness was 1.04.

Q: For GUUCCGUUGGCGUAAUGGUAACGCGUCUCCCUCCUAAGGAGAACACUGUGGGUUCGAGUCCCGGACAGAACG [G44C C49U U64G G67A], which yeast fitness is on record?
A: Its yeast fitness is 0.512.

Q: With GUUCCGUUGGCGUAAUGGUAACGCGUCUCCCUCCUAAGGAGAAGUCUGCGGGUUCGAGUCCCGUACGGACCG [A45U A70C] as the variant, how does the yeast fitness read?
A: Its yeast fitness is 0.987.

Q: Which yeast fitness does the source give for GUUCCGUUGGCGUAAUGGUAACGCGUCUCCCUCCUAAGGAGAAGCCUGCGGGUUCCAGUCCCGUACGGAACG [A45C G56C] here?
A: Its yeast fitness is 0.64.

Q: With GUUCCGUUGGCGUAAUGGUAACGCGUCUCCCUCCUAAGGAGAAGCCUGCGGGUUCAAGUCCCGUACGGAACG [A45C G56A] as the variant, how does the yeast fitness read?
A: Its yeast fitness is 0.977.
